# Measurements gathered from unrelated publications.
# Each line is one published result; the experiments were not run side by side.
# Pah: Phenylalanine-4-hydroxylase (Pah, Rattus norvegicus, UniProt P04176)
# VHL: von Hippel-Lindau disease tumor suppressor (VHL, Homo sapiens, UniProt P40337)
SMILES,target,test,conditions,Kd
C=C(C)[C@@H]1CC[C@]2(C)CC[C@]3(C)[C@H](CC[C@@H]4[C@@]5(C)CC[C@H](O)C(C)(C)[C@@H]5CC[C@]43C)[C@@H]12,"GTPase KRas (KRAS, Homo sapiens, UniProt P01116)","binding, ITC",,0.33 µM
Cc1cc2nc3c(=O)[nH]c(=O)nc-3n(C[C@H](O)[C@H](O)[C@H](O)COP(=O)(O)OP(=O)(O)OC[C@H]3O[C@@H](n4cnc5c(N)ncnc54)[C@H](O)[C@@H]3O)c2cc1C,"Nuclear receptor coactivator 3 (Homo sapiens, UniProt Q9Y6Q9)",binding,lysate,0.015 µM
N[C@@H](Cc1ccccc1)C(=O)O,Pah,"binding, fluorescence",pH 7.5,54 µM
Cc1cc(Nc2cc3ncccc3c(N[C@@H]3C[C@H]4CC[C@@H](C3)N4CCC#N)n2)n[nH]1,"Serine/threonine-protein kinase DCLK1 (DCLK1, Homo sapiens, UniProt O15075)","binding, competition with immobilised ligand",,0.89 µM
Cc1cnc(-c2ccc(-c3ccc(NC(=O)Nc4c(F)cc(F)cc4F)cc3F)c3c2C(=O)NC3)[nH]1,"Serine/threonine-protein kinase 3 (STK3, Homo sapiens, UniProt Q13188)","binding, competition with immobilised ligand",,0.0039 µM
CCCN1CCN(c2ccc(-c3cncc(Cl)c3N3CCC4(CCNC4=O)CC3)cc2)CC1,"Serine/threonine-protein kinase MRCK beta (CDC42BPB, Homo sapiens, UniProt Q9Y5S2)",cell-free assay,lysate,4.03 µM
CSCC[C@H](N)C(=O)O,Pah,"binding, fluorescence",pH 7.5,24000 µM
Nc1ncnc2c1ncn2[C@@H]1O[C@H](COP(=O)(O)O)[C@@H](OP(=O)(O)O)[C@H]1O,"Sulfotransferase 2A1 (SULT2A1, Homo sapiens, UniProt Q06520)","binding, fluorescence",,0.55 µM
Nc1ncnc2c1ncn2[C@@H]1O[C@H](CSCC[C@H](N)C(=O)O)[C@@H](O)[C@H]1O,"mdh (Escherichia coli, UniProt P61889, del14-14/del9-10/V5N)","binding, ITC",,13.3 µM
CC1(C)Cc2c(-c3ccccc3)c(-c3ccc(Cl)cc3)c(CC(=O)NCC(=O)O)n2C1,"Prostaglandin E synthase (PTGES, Homo sapiens, UniProt O14684)","binding, ITC",,2.1 µM
Cc1ncsc1-c1ccc(CNC(=O)[C@@H]2C[C@@H](O)CN2C(=O)[C@@H](NC(=O)C2(F)CC2)C(C)(C)C)c(OCCOc2ccc(CN3CCN(c4cc(-c5ccccc5O)nnc4N)CC3)cc2)c1,VHL,"binding, SPR",,0.25 µM
O=C(O)c1cccc(NC(=S)NC(=O)c2ccc3ccccc3c2)c1,"Stromal cell-derived factor 1 (CXCL12, Homo sapiens, UniProt P48061)","binding, NMR",,64 µM
CCCC[C@H](N)C(=O)O,Pah,"binding, fluorescence",pH 7.5,17000 µM
COCCOc1cc(-c2scnc2C)ccc1CNC(=O)[C@@H]1C[C@@H](O)CN1C(=O)[C@@H](NC(=O)C1(F)CC1)C(C)(C)C,VHL,"binding, SPR",,0.062 µM
CC(=O)N[C@H]1[C@H]([C@H](O)[C@H](O)CO)O[C@@](O[C@H]2[C@@H](O)[C@@H](CO)O[C@@H](O[C@H]3[C@H](O)[C@@H](NC(C)=O)C(O)O[C@@H]3CO)[C@@H]2O)(C(=O)O)C[C@@H]1O (stereo partly drawn),"SIGLEC5 (Homo sapiens, UniProt O15389, C36A)","binding, NMR",,7000 µM
